“And” between values parts separate entries of the source, which are not always exact repeats. Equal values may be shown once. The source made the active and inactive calls.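 The calls were made as follows: active = falling signal with AC50 at or below twice the highest valid dose tested for that sample; inconclusive = flat curve at 30 to 70% inhibition, or unreliable fit; inactive = the rest.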
Tested on: not listed separately
Experiment: single-agent C. albicans CaCi-2 growth inhibition, dose response, CaCi-2 strain, dry powder, plate reader, set 2 (AID 623899)
Details: C. albicans CaCi-2 growth, Alamar Blue fluorescence, 48 h; at 26 µM (top of the series)
Outline: (§1)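 Benchmarks: Amphotericin 10 µM positive control | Test system: C. albicans CaCi-2, a fluconazole-resistant clinical isolate | Input: Inoculum OD600 0.00015 | Doses: Pinned compound, dose-response series | Buffer or medium: Defined RPMI 1640 medium with MOPS | Schedule: 48 h compound exposure at 37 °C, dye 2 h | Measured by: Alamar Blue fluorescence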

Structure (SMILES) | activity change, negative = inhibition
CCCC(=O)N1C(=O)C2(CCCCC2)N(c2ccc(C)cc2)C1=S | 15.2% (inactive)
Cc1ccc(N2C(=S)NC(=O)C23CCCC3)cc1 | 7.79% (inactive)
CCOC(=O)N1C(=O)C2(CCCCC2)NC1=S | 0.477% (inactive)
Cc1ccc(N2C(=O)NC(=O)C23CCCCC3)cc1 | 14.7% (inactive)
Cc1ccc(N2C(=S)NC(=O)C23CCOCC3)cc1 | -17.4% (inactive)
Cc1ccc(N2C(=S)NC(=O)C23CCC3)cc1 | -14.6% (inactive)
Cc1ccc(N2C(=S)N(C(=O)Oc3ccccc3)C(=O)C23CCCCC3)cc1 | 9.01% (inactive)
Cc1ccc(N2CC(=O)NC2=O)cc1 | -7.46% (inactive)
CCOC(=O)N1C(=S)NC(=O)C12CCCCC2 | 6.84% (inactive)
CCOC(=O)N1C(=S)N(c2ccc(C)cc2)C(=O)C12CCCCC2 | 6.88% (inactive)
CCOC(=O)N1C(=S)N(c2ccc(C)cc2)C2(CCCCC2)C1=NCc1ccccc1 | 3.84% (inactive)
Cc1ccc(N2C(=O)C(=O)NC2=S)cc1 | 9.23% (inactive)
Cc1ccc(N2C(=S)N(C(=O)OCc3ccccc3)C(=O)C23CCCCC3)cc1 | 1.35% (inactive)
O=C1NC(=S)NC12CCCCC2 | 4.86% (inactive)
CCOC(=O)N1C(=O)C2(CCC2)N(c2ccc(C)cc2)C1=S | 18% (inactive)
Cc1ccc(N2C(=S)NC(=O)C2(C)C)cc1 | 2.43% (inactive)
O=C1NC(=S)N(Cc2ccccc2)C12CCCCC2 | 0.564% (inactive)
CCCCN1C(=O)N(c2ccc(C)cc2)C2(CCCCC2)C1=O | 9.77% (inactive)
Cc1ccc(N2C(=S)N(C)C(=O)C23CCCCC3)cc1 | -8.14% (inactive) and -15.3% (inactive)
CCOC(=O)N1C(=O)N(c2ccc(C)cc2)C2(CCCCC2)C1=O | -28.5% (inactive)
CCOC(=O)N1C(=O)C2(CCCCC2)N(C(C)C)C1=S | -20% (inactive)
CCOC(=O)N1C(=O)C(C)(C)N(c2ccc(C)cc2)C1=S | 17.8% (inactive)
Cc1ccc(N2C(=S)N(S(C)(=O)=O)C(=O)C23CCCCC3)cc1 | 8.47% (inactive)
Cc1ccc(N2C(=O)C3(CCCCC3)NC2=S)cc1 | 9.21% (inactive)
CC(C)N1C(=S)NC(=O)C12CCCCC2 | -4.41% (inactive)
Cc1ccc(N2CC(=O)NC2=S)cc1 | -6.22% (inactive)
Cc1ccc(N2C(=O)N(C)C(=O)C23CCCCC3)cc1 | 8.26% (inactive)
CCOC(=O)N1C(=O)C2(CCCCC2)N(c2ccc(C(C)C)cc2)C1=S | -19.6% (inactive)
O=C1NC(=S)N(c2ccc(F)cc2)C12CCCCC2 | -13.4% (inactive)

Tested on: C. albicans CaCi-2 growth, Alamar Blue fluorescence, 48 h
Experiment: as above
Details: not given
Outline: as §1

Structure (SMILES) | AC50
CCOC(=O)N1C(=O)C2(CCCCC2)N(c2ccc(OC)cc2)C1=S | 1780 nM
O=C1NC(=S)N(c2ccccc2)C12CCCCC2 | > 52000 nM (inactive)
CCOC(=O)N1C(=O)C2(CCCCC2)N(c2ccc(Cl)cc2)C1=S | < 100 nM
CCOC(=O)N1C(=O)C2(CCCCC2)N(Cc2ccccc2)C1=S | 3760 nM
CCOC(=O)N1C(=O)C2(CCCCC2)N(c2ccccc2)C1=S | 148 nM
Cc1ccc(N2C(=S)N(C(=O)OC(C)C)C(=O)C23CCCCC3)cc1 | 8740 nM
CCOC(=O)N1C(=O)C2(CCCCC2)N(c2ccccc2C)C1=S | 1200 nM
Cc1ccc(N2C(=S)NC(=O)C23CCCCC3)cc1 | > 52000 nM (inactive)
CCOC(=O)N1C(=O)C2(CCCCC2)N(c2ccc(C(F)(F)F)cc2)C1=S | 841 nM
CCCOC(=O)N1C(=O)C2(CCCCC2)N(c2ccc(C)cc2)C1=S | 5900 nM
CCOC(=O)N1C(=O)C2(CCCCC2)N(c2ccc(CC)cc2)C1=S | 1900 nM
CCCc1ccc(N2C(=S)N(C(=O)OCC)C(=O)C23CCCCC3)cc1 | 6910 nM
CC1/C=C/C=C\C=C\C=C\C=C\C=C\C=C\C(O[C@H]2OC(C)C(O)C(N)C2O)CC2OC(O)(CC(O)CC(O)C(O)CCC(O)CC(O)CC(=O)OC(C)C(C)C1O)CC(O)C2C(=O)O (stereo partly specified) | < 10 nM
CCOC(=O)N1C(=O)C2(CCCCC2)N(c2cccc(C)c2)C1=S | 189 nM
CCOC(=O)N1C(=O)C2(CCOCC2)N(c2ccc(C)cc2)C1=S | 20600 nM
CCOC(=O)N1C(=O)C2(CCCCC2)N(c2ccc(F)cc2)C1=S | < 100 nM
CCCCN1C(=O)N(c2ccc(C)cc2)C2(CCCCC2)C1=S | > 52000 nM (inactive)
CCOC(=O)N1C(=O)C2(CCCC2)N(c2ccc(C)cc2)C1=S | 9790 nM
CCOC(=O)N1C(=O)C2(CCCCC2)N(c2ccc(C)cc2)C1=S | 359 nM and 303 nM
COC(=O)N1C(=O)C2(CCCCC2)N(c2ccc(C)cc2)C1=S | 1890 nM
CCCCN1C(=O)C2(CCCCC2)N(c2ccc(C)cc2)C1=S | > 52000 nM (inactive)
CCOC(=O)N1C(=O)C2(CCCCC2)N(c2ccc(C#N)cc2)C1=S | < 100 nM

From PubChem BioAssay AID623899 (Broad Institute, 2012)
